Experimental data from ChEMBL document CHEMBL1914352, “Design, synthesis, docking, and biological evaluation of novel diazide-containing isoxazole- and pyrazole-based histone deacetylase probes” (J Med Chem, 2011).
Activity calls are given as the source filed them. No cut-off for these calls is given here.

Key:
[1] = test system: SH-SY5Y; test: cells; format: functional, cell-based; settings: Homo sapiens, 24 h
[2] = test system: HepG2; test: cells; format: functional, cell-based; settings: Homo sapiens, HepG2, 24 h
[3] = target: Histone deacetylase 1 (Homo sapiens, UniProt Q13547); test: Inhibition of human recombinant HDAC1 using fluorophore-conjugated substrate Boc-L-Lys(Ac)-AMC after 60 mins
[4] = test system: HeLa; test: cells; format: functional, cell-based; settings: Homo sapiens, 72 h
[5] = test system: SH-SY5Y; test: cells; format: functional, cell-based; settings: Homo sapiens, 72 h
[6] = test system: SH-SY5Y; test: cells; format: functional, cell-based; settings: Homo sapiens, 48 h
[7] = target: Histone deacetylase 5 (Homo sapiens, UniProt Q9UQL6); test: Inhibition of human recombinant HDAC5 using fluorophore-conjugated substrate Boc-L-Lys(Ac)-AMC after 60 mins
[8] = target: Histone deacetylase 2 (Homo sapiens, UniProt Q92769)
[9] = target: T1, Histone deacetylase 7 (Homo sapiens, UniProt Q8WUI4); test: Inhibition of human recombinant HDAC7 using fluorophore-conjugated substrate Boc-L-Lys(Ac)-AMC after 60 mins
T1 sequence (Q8WUI4 whole entry): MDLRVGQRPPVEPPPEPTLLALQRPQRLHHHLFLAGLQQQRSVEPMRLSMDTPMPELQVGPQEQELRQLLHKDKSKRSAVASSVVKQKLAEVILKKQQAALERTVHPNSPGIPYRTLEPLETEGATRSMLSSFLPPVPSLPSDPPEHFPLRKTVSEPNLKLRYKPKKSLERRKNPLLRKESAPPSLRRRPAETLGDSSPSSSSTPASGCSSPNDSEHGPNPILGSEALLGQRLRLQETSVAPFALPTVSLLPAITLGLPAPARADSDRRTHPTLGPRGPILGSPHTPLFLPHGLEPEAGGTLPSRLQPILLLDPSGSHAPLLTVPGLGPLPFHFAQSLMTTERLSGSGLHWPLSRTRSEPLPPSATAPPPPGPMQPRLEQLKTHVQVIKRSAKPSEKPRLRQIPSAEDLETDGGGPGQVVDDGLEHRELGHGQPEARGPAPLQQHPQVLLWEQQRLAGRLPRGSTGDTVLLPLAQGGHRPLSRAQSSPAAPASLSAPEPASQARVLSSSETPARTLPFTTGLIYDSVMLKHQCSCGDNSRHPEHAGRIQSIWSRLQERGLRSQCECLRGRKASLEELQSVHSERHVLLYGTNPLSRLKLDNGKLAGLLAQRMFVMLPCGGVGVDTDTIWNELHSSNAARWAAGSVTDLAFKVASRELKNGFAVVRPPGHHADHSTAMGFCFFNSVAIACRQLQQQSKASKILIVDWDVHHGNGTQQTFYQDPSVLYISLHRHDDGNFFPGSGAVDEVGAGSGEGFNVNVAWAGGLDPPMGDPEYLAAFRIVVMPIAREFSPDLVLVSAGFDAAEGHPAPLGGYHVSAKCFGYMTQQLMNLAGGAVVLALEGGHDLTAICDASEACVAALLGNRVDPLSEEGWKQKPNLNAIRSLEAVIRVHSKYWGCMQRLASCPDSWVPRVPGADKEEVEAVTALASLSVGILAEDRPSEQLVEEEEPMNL

[10] = target: T2, Protein deacetylase HDAC6 (Homo sapiens, UniProt Q9UBN7); test: Inhibition of human recombinant HDAC6 using fluorophore-conjugated substrate Boc-L-Lys(Ac)-AMC after 60 mins
T2 sequence (Q9UBN7 whole entry): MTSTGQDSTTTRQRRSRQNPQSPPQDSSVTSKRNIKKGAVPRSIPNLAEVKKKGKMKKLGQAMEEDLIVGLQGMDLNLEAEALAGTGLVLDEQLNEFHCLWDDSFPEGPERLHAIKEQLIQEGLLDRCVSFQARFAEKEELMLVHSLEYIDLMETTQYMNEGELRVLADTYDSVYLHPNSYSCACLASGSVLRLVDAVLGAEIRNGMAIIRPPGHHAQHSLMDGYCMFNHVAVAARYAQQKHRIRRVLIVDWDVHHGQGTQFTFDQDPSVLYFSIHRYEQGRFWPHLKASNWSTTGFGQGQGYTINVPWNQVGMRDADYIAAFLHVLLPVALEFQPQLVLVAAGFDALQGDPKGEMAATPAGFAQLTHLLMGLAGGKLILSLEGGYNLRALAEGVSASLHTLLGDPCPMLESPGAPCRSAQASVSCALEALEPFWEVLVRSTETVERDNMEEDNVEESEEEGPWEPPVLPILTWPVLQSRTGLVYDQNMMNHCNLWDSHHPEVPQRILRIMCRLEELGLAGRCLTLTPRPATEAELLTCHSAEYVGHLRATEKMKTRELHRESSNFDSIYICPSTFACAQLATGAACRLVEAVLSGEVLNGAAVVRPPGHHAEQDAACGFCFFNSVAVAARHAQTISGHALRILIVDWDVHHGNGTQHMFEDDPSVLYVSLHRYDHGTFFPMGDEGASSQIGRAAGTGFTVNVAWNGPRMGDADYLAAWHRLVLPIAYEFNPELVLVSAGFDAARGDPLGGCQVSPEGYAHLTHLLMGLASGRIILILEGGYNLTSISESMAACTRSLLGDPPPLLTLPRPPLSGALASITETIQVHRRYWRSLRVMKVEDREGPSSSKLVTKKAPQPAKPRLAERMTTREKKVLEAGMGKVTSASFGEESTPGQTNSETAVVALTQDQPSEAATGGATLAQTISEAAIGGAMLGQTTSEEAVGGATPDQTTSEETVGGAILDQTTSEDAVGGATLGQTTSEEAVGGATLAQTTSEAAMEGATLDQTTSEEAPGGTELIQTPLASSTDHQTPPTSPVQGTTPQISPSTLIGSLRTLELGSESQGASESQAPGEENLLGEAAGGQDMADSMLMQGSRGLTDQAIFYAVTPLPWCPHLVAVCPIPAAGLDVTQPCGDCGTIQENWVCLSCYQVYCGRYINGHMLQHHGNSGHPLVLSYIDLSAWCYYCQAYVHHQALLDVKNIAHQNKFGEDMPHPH

[11] = test system: HepG2; test: cells; format: functional, cell-based; settings: Homo sapiens, HepG2, 48 h
[12] = test system: HeLa; test: cells; format: functional, cell-based; settings: Homo sapiens, 24 h
[13] = test system: HepG2; test: Induction of apoptosis in human HepG2 cells assessed as cleavage of caspase 3 at 1 to 10 uM after 14 hrs by Western blot analysis; format: functional, cell-based
Summary of the method: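 HepG2 cells are seeded at 2.7×10^5 cells/well in D7 medium (DMEM, 7% FBS), refed after 24 h, and after 1 h at 37 °C treated with DMSO or 1, 5 or 10 µM inhibitor. Lysis is in ice-cold 1% CHAPSO buffer (50 mM Hepes pH 7.4), 45 min at 4 °C. Immunoblots are probed for cleaved caspase 3 Asp175, acetyl-Lys373 p53, total p53 and GAPDH, detected by chemiluminescence, with band densitometry.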

Sequence of Histone deacetylase 5 (Q9UQL6 whole entry): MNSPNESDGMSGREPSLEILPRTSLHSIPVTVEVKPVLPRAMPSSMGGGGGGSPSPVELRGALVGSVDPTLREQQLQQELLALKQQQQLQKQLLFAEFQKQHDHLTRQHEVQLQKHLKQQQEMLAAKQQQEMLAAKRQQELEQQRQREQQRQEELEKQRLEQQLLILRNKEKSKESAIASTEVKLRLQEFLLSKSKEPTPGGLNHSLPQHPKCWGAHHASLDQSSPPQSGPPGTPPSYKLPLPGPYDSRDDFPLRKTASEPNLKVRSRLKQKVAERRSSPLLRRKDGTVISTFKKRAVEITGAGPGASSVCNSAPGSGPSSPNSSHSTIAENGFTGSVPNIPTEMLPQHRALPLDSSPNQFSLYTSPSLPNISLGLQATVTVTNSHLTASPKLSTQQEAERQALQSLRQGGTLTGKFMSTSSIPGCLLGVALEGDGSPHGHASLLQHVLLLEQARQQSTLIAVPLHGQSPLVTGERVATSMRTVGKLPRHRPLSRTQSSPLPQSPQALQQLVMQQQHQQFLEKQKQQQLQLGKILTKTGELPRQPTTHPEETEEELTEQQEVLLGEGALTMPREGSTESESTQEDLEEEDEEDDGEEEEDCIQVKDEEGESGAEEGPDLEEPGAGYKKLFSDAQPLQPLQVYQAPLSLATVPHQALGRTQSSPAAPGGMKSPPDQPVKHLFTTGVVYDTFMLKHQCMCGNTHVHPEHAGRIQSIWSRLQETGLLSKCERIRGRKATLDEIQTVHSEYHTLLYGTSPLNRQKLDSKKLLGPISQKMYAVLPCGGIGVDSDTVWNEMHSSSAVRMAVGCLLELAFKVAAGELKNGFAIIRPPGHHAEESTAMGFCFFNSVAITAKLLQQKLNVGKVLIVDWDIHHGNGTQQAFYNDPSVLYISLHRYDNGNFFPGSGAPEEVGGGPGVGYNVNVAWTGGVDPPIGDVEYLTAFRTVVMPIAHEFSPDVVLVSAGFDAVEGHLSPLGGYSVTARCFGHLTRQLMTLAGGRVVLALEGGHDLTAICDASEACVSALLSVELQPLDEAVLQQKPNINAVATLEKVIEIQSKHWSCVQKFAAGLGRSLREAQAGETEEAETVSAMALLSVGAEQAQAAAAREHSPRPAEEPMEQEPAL
Sequence of Histone deacetylase 1 (Q13547 whole entry): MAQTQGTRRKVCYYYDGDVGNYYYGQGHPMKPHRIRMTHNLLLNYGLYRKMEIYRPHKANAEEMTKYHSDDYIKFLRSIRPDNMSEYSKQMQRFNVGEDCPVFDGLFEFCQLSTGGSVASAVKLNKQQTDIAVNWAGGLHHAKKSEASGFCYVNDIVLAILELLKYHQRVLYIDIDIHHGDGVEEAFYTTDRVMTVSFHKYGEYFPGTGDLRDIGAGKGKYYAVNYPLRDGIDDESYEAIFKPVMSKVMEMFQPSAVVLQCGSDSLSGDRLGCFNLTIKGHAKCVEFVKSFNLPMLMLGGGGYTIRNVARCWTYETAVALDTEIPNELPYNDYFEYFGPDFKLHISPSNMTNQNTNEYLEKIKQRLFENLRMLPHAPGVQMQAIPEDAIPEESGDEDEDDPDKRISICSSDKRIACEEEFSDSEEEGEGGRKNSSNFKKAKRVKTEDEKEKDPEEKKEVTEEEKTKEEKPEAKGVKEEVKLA
Sequence of Histone deacetylase 2 (Q92769 whole entry): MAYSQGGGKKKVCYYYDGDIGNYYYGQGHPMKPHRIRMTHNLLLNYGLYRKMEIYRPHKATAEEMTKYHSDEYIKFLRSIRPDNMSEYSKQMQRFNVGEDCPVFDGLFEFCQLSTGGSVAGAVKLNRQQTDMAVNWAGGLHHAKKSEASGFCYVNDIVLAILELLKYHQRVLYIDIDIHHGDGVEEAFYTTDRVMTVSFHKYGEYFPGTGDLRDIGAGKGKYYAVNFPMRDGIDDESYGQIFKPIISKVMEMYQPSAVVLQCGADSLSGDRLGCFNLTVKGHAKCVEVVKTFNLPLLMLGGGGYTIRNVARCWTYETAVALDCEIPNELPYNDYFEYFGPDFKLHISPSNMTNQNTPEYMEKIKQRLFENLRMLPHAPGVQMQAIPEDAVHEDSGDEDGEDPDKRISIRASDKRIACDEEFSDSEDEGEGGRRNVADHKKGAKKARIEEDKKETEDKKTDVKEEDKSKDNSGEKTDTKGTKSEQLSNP

EC50 [1] | EC50 [2] | IC50 [3] | EC50 [4] | EC50 [5] | EC50 [6] | IC50 [7] | IC50 [8] | IC50 [9] | IC50 [10] | EC50 [11] | EC50 [12] | Structure (SMILES) | Activity [13]
> 50 µM | > 50 µM | 0.0991 µM | 15 µM | 20.8 µM | 35.9 µM | 0.892 µM | 1 µM | 4.51 µM | 0.274 µM | 24.3 µM | 30.6 µM | [N-]=[N+]=NCc1cc(Cn2cc(NC(=O)CCCCCCC(=O)NO)cn2)cc(N=[N+]=[N-])c1 | –
> 50 µM | > 50 µM | 0.0822 µM | 4.7 µM | 23 µM | 32.2 µM | 0.932 µM | 0.78 µM | 2.23 µM | 0.047 µM | 11.5 µM | 26.5 µM | [N-]=[N+]=NCc1cc(N=[N+]=[N-])cc(C(=O)Nc2ccc(-c3cc(C(=O)NCCCCCCC(=O)NO)no3)cc2)c1 | Active
